Series [1] has as its target T1, Amine oxidase [flavin-containing] A (Homo sapiens, UniProt P21397).
T1 sequence (P21397 whole entry): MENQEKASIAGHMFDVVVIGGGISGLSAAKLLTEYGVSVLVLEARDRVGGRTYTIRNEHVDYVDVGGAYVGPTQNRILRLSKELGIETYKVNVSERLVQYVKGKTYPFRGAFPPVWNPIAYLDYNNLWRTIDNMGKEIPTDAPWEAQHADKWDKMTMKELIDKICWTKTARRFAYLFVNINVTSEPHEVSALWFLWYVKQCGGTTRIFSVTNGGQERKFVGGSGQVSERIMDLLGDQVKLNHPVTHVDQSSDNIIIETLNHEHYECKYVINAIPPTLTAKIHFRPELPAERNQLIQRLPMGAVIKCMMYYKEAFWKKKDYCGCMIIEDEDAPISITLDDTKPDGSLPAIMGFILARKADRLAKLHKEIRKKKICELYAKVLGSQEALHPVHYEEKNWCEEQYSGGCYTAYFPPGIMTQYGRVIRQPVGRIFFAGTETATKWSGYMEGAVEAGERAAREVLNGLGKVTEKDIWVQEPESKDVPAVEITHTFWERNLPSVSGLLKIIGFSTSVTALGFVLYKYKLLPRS
In words: Inhibition of human recombinant MAOA expressed in baculovirus-infected BTI insect cells assessed as conversion of p-tyramine into p-hydroxyphenyl-acetaldehyde at 100 uM after 15 mins by fluorimetric assay. To be noted: 0.25 h. The essentials:
(§1)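 Recombinant hMAO-A or hMAO-B was adjusted to the same velocity (165 pmol p-tyramine/min; specific activity 150 nmol/min/mg for A, 22 for B). Enzyme and drug in 0.05 M sodium phosphate pH 7.4 were preincubated 15 min at 37 °C. Amplex Red, 1 U/mL HRP and 1 mM p-tyramine (final) were added, and resorufin fluorescence was read at 37 °C. Values were background-subtracted against enzyme-free blanks with vehicle controls.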

Series [2] is filed under the species Homo sapiens. As to the kind of experiment: Selectivity index, ratio of IC50 for human recombinant MAOA to IC50 for human recombinant MAOB. In a few lines:
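The index is IC50(MAO-A)/IC50(MAO-B) from the fluorimetric Amplex Red/p-tyramine assay on recombinant human isoforms.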

The target in series [3] is T2, Amine oxidase [flavin-containing] B (Homo sapiens, UniProt P27338).
T2 sequence (P27338 whole entry): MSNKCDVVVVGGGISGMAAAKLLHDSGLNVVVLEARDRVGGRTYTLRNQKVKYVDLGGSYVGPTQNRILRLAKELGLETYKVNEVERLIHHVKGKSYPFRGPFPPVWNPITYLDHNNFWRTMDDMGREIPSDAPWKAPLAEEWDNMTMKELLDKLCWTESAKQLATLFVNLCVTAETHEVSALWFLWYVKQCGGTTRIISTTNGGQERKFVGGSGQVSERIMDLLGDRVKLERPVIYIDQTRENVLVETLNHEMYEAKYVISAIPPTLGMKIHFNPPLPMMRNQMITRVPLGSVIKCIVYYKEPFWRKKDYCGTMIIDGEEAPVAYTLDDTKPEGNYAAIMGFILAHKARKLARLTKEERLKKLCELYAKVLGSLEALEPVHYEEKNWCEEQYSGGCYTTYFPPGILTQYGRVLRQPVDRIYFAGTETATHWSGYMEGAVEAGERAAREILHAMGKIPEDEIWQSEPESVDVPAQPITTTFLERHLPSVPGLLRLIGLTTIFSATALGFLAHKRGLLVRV
In words: Inhibition of human recombinant MAOB expressed in baculovirus-infected BTI insect cells assessed as using transformed p-tyramine after 15 mins by fluorimetric assay. In kind it is single protein.

Series [4] concerns the target T2, Amine oxidase [flavin-containing] B. As to the kind of experiment: Inhibition of human recombinant MAOB expressed in baculovirus-infected BTI insect cells assessed as using transformed p-tyramine at 100 uM after 15 mins by fluorimetric assay. To be noted: 0.25 h. In a few lines:
as §1

The values that follow come from ChEMBL document CHEMBL1933016, “Hydroxycoumarins as selective MAO-B inhibitors” (Bioorg Med Chem Lett, 2012).

For `COc1ccc(-c2c(O)c3cc(Cl)ccc3oc2=O)cc1Cl`, in series [1], the “inhibition (INH)” value is “Not Active”. The Ratio IC50 in series [2] is greater than 36. Moreover, the IC50 (usually the point on the concentration scale where inhibition reaches its midpoint) in series [3] worked out at 2.79 µM.

For the compound `COc1ccc(-c2c(O)c3cc(Cl)ccc3oc2=O)cc1`, the “inhibition (INH)” value in series [1] and in series [4] was “Not Active” in each case.

`COc1ccc(-c2c(O)c3cc(C)ccc3oc2=O)cc1`: the “inhibition (INH)” value in series [1] was “Not Active”. Also, the Ratio IC50 in series [2] was greater than 3.1. In addition, in series [3], the IC50 was 32 µM.

As to `O=c1oc2ccccc2c(O)c1-c1ccccc1`, the “inhibition (INH)” value in series [1] and in series [4] was “Not Active” throughout.

With `COc1ccc(-c2c(O)c3ccccc3oc2=O)cc1Cl`, in series [1], the “inhibition (INH)” value is “Not Active”.

For the compound `COc1ccc(-c2c(O)c3ccccc3oc2=O)cc1`, the “inhibition (INH)” value in series [1] is “Not Active”. Besides, the Ratio IC50 in series [2] is greater than 1.4. The IC50 in series [3] amounted to 69.6 µM.

Turning to `COc1ccc(-c2c(O)c3cc(C)ccc3oc2=O)cc1Cl`, the “inhibition (INH)” value in series [1] is “Not Active”. The Ratio IC50 in series [2] was greater than 2.3. The half-inhibitory concentration (IC50) in series [3] stood at 42.7 µM.
